From ChEMBL document CHEMBL1124926, “Structure-activity relationships of antifilarial antimycin analogues: a multivariate pattern recognition study” (J Med Chem, 1990)

What was measured:
Brugia pahangi [1] = experiment: (§1) In vivo percent reduction of Brugia pahangi worm in gerbils; type: functional; parameters: concentration or dose not given beside the values
How it was run: (§2)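 Animals were autopsied 35 days after the final dose, and worm recoveries were compared with those from untreated controls.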

Acanthocheilonema viteae = experiment: In vitro macrofilaricidal activity against Dipetalonema viteae was determined using the leakage of incorporated radiolabeled adenine method.; type: functional, organism-based
How it was run: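 D. viteae adult females were labelled with radiolabelled adenine, then exposed for 120 h to concentrations descending from 10 μM in serum-free Eagle's minimal essential medium. Viability was scored as leakage of incorporated label into the medium, and the EC50 was the concentration releasing 50% of the adenine taken up.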

[2] = Negative log transformed activity; type: ADME; parameters: unit not given here
Brugia pahangi [3] = experiment: In vivo percent reduction of Brugia pahangi worm in gerbils; Some toxicity; type: functional; how it was run: as §2
Brugia pahangi [4] = experiment: as §1; type: functional; how it was run: as §2

-Log activity [2]	SMILES	Worm reduction (Brugia pahangi [1])	EC50 (Acanthocheilonema viteae)	Worm reduction (Brugia pahangi [3])	Worm reduction (Brugia pahangi [4])
1.55	O=C(Nc1ccc(Oc2ccc(SC(F)(F)F)cc2)c(Cl)c1)c1cc([N+](=O)[O-])ccc1O	–	28 nM	85%	–
1.13	O=C(Nc1ccc(C(=O)c2ccc(Cl)cc2)c(Cl)c1)c1cc([N+](=O)[O-])ccc1O	14%	74 nM	–	–
1.36	O=C(Nc1ccc(Sc2ccc(Cl)cc2)c(Cl)c1)c1cc([N+](=O)[O-])ccc1O	70%	44 nM	–	–
0.77	COc1ccc(Oc2ccc(NC(=O)c3cc([N+](=O)[O-])ccc3O)cc2Cl)cc1	61%	170 nM	–	–
1.4	O=C(Nc1ccc(Oc2ccc(Cl)cc2)c(Cl)c1)c1cc([N+](=O)[O-])ccc1O	80.6%	40 nM	–	–
0.42	CSc1cccc(C(=O)Nc2ccc(Oc3ccc(Cl)cc3)c(Cl)c2)c1O	52%	380 nM	–	–
1.07	O=C(Nc1ccc(Oc2cccc(C(F)(F)F)c2)c(Cl)c1)c1cc([N+](=O)[O-])ccc1O	74%	85 nM	–	–
0.32	CSc1ccc(O)c(C(=O)Nc2ccc(Oc3ccc(Cl)cc3)c(Cl)c2)c1	58%	480 nM	–	–
0.82	O=C(Nc1ccc(Oc2ccc(Cl)cc2)c(Cl)c1)c1cccc([N+](=O)[O-])c1O	–	150 nM	–	–
-0.88	C[S+]([O-])c1ccc(O)c(C(=O)Nc2ccc(Oc3ccc(Cl)cc3)c(Cl)c2)c1 (centres undefined)	84%	7500 nM	–	–
0.43	O=C(Nc1ccc(Nc2ccc(Cl)cc2)c(Cl)c1)c1cc([N+](=O)[O-])ccc1O	48%	370 nM	–	–
0.92	O=C(Nc1ccc(Oc2ccc([N+](=O)[O-])cc2Cl)cc1)c1cc([N+](=O)[O-])ccc1O	70%	120 nM	–	–
1.84	N#Cc1ccc(O)c(C(=O)Nc2ccc(Oc3ccc(Cl)cc3)c(Cl)c2)c1	17%	14.5 nM	–	–
0	CS(=O)(=O)c1ccc(O)c(C(=O)Nc2ccc(Oc3ccc(Cl)cc3)c(Cl)c2)c1	28%	1000 nM	–	–

Second part, the compound before the results:

SMILES	-Log activity [2]	Worm reduction (Brugia pahangi [1])	EC50 (Acanthocheilonema viteae)	Worm reduction (Brugia pahangi [3])	Worm reduction (Brugia pahangi [4])
CCCCCCCCCCCCNC(=O)c1cc([N+](=O)[O-])ccc1O	1.41	0%	39 nM	–	–
CCCCCCCCCCCCCCNC(=O)c1cccc(NC(C)=O)c1O	-0.9	–	8000 nM	–	–
CC(C)(C)c1ccc(NC(=O)c2cc([N+](=O)[O-])ccc2O)cc1	0.23	44%	590 nM	–	–
CCCCCCCCCCCCCCNC(=O)c1cc([N+](=O)[O-])ccc1O	0.89	–	128 nM	–	–
CCCCCCCCNC(=O)c1cccc(NC=O)c1O	-0.41	–	2600 nM	–	–
CS(=O)(=O)c1cccc(C(=O)Nc2ccc(Oc3ccc(Cl)cc3)c(Cl)c2)c1O	0.3	42%	500 nM	–	–
CCCCCCNC(=O)c1cccc(NC=O)c1O	-1	–	> 10000 nM	–	–
CCCCCCCCCCCCCCCCNC(=O)c1cccc([N+](=O)[O-])c1O	-0.04	–	1100 nM	–	–
O=C(Nc1ccc(Oc2cccc(C(F)(F)F)c2)cc1)c1cc([N+](=O)[O-])ccc1O	1.03	80%	94 nM	–	–
CCCCCCCCCCCCCCNC(=O)c1cccc([N+](=O)[O-])c1O	0.82	–	152 nM	–	–
O=C(c1ccc(Cl)cc1)c1cc([N+](=O)[O-])ccc1O	0.48	61%	330 nM	–	–
CCCCCCCCCCCCCCNC(=O)c1cccc(NC=O)c1O	-0.85	–	7000 nM	–	80%
O=CNc1cccc(C(=O)Nc2ccc(Oc3ccc(Cl)cc3)c(Cl)c2)c1O	-0.38	–	2400 nM	–	–
O=C(Nc1ccc(C(O)c2ccccc2)cc1)c1cc([N+](=O)[O-])ccc1O (centres undefined)	-1	39%	> 10000 nM	–	–
O=C(Nc1ccc(Oc2ccccc2)cc1)c1cc([N+](=O)[O-])ccc1O	0.1	89%	800 nM	–	–
CCCCCCCCCCCCCCNC(=O)c1cc(Cl)cc([N+](=O)[O-])c1O	1.36	–	43.5 nM	–	–
O=C(Nc1ccc(Oc2ccc(C(F)(F)F)cc2)cc1)c1cc([N+](=O)[O-])ccc1O	1.02	72%	95 nM	–	–
